Assay results from ChEMBL document CHEMBL1148327, “Arylcyanoguanidines as activators of Kir6.2/SUR1K ATP channels and inhibitors of insulin release” (J Med Chem, 2004).

Columns and labels:
Beta-TC6 [1] = assay: In vitro efficacy to inhibit glucose stimulated insulin release in beta-TC6 cells […]; format: functional
Beta-TC6 [2] = assay: In vitro ability to inhibit glucose stimulated insulin release in beta-TC6 cells […]; format: functional, cell-based; conditions: Mus musculus
Beta-TC3 [3] = assay: Ability to repolarize beta-TC3 cell membrane potential; format: functional, cell-based, Rattus norvegicus; conditions: Mus musculus
Rattus norvegicus [4] = species on record: Rattus norvegicus; assay: Relaxation of phenylephrine precontracted rat isolated aorta rings.; format: functional, organism-based
Beta-TC6 [5] = assay: In vitro ability to inhibit glucose stimulated insulin release in beta-TC6 cells […]; Not active; format: functional, cell-based
Beta-TC3 [6] = assay: Ability to repolarize beta-TC3 cell membrane potential; Not significant; format: functional, cell-based, Rattus norvegicus
A10 [7] = assay: Effect on membrane potential of mitochondria in A10 smooth muscle cells from rats; format: functional; conditions: Rattus norvegicus, read-out: ED50 (the source's name)
HepG2 [8] = assay: (§1) Effective concentration required for stimulation of glucose utilization in Hepatocytes (HEP-G2 cells); format: functional, cell-based; conditions: Homo sapiens
Summary of the method: (§2)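 HEP-G2 glucose oxidation: 2×10^4 cells/well incubated overnight at 37 °C, 5% CO2. Compounds diluted from 100× DMSO stocks into medium with 10 μCi/mL D-(5-3H)-glucose, in duplicate, 3 h at 37 °C. Lysed with 10% TCA; 3H-water separated by evaporation and counted. Mean ± SEM of three experiments.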

HepG2 [9] = assay: (§3) Maximum effect on glucose utilization in HepG2 cells expressed as % of full stimulation; format: functional; conditions: Homo sapiens; summary of the method: as §2
Rattus norvegicus [10] = species on record: Rattus norvegicus; assay: Inhibitory effect on insulin release from rat islets; format: functional, organism-based
Rattus norvegicus [11] = species on record: Rattus norvegicus; assay: Efficacy to inhibit insulin release from rat islets; format: functional, organism-based
Beta-TC3 [12] = assay: Effect on membrane potential of mitochondria in beta-TC3 cells […]; format: functional; conditions: Mus musculus, read-out: ED50 (the source's name)
Rattus norvegicus [13] = species on record: Rattus norvegicus; assay: Effective concentration required relaxation of precontracted rat aorta ring; format: functional, organism-based
A10 [14] = assay: Effect on membrane potential of mitochondria of A10 smooth muscle cells in rats; format: functional; conditions: Rattus norvegicus, read-out: ED50 (the source's name)
Beta-TC3 [15] = assay: Effect on membrane potential of mitochondria of beta-TC3 cells in rats; format: functional, Rattus norvegicus; conditions: Mus musculus, read-out: ED50 (the source's name)
HepG2 [16] = assay: as §3; format: functional, Rattus norvegicus; conditions: Homo sapiens; summary of the method: as §2
Rattus norvegicus [17] = species on record: Rattus norvegicus; assay: Effect on insulin release from rat islets; format: functional, organism-based
Rattus norvegicus [18] = species on record: Rattus norvegicus; assay: Efficacy on insulin release from rat islets; format: functional, organism-based
HepG2 [19] = assay: as §1; format: functional, cell-based, Rattus norvegicus; conditions: Homo sapiens; summary of the method: as §2

Compound: C[C@@H](/N=C(\NC#N)Nc1cc(C(F)(F)F)cc(C(F)(F)F)c1)C(C)(C)C
- Efficacy (Beta-TC6 [1]): 68%
- IC50 (Beta-TC6 [2]): 4.4 µM
- IC50 (Beta-TC3 [3]): 18 µM
- IC50 (Rattus norvegicus [4]): 20.3 µM

Compound: CC(C)CC/N=C(\NC#N)Nc1cc(F)cc(F)c1
- IC50 (Beta-TC6 [5]): Not Active
- IC50 (Rattus norvegicus [4]): 85 µM
- IC50 (Beta-TC3 [6]): Not Active

Compound: C[C@H](/N=C(\NC#N)Nc1cc(C(F)(F)F)cc(C(F)(F)F)c1)C(C)(C)C
- Efficacy (Beta-TC6 [1]): 67%
- IC50 (Beta-TC6 [2]): 13.7 µM
- IC50 (Beta-TC3 [3]): 12 µM
- IC50 (Rattus norvegicus [4]): 11.9 µM

Compound: CC(C)/N=C(\NC#N)Nc1cc(C(F)(F)F)cc(C(F)(F)F)c1
- Efficacy (Beta-TC6 [1]): 20%
- IC50 (Beta-TC6 [2]): 41.4 µM
- IC50 (Beta-TC3 [6]): Not Active

Compound: C[C@@H](/N=C(\NC#N)Nc1cc(Cl)cc(Cl)c1)c1ccccc1
- Efficacy (Beta-TC6 [1]): 22%
- IC50 (Beta-TC6 [2]): 16.1 µM
- IC50 (Rattus norvegicus [4]): 43.8 µM
- IC50 (Beta-TC3 [6]): Not Active

Compound: C[C@H](/N=C(\NC#N)Nc1cc(Cl)cc(Cl)c1)c1ccccc1
- Efficacy (Beta-TC6 [1]): 27%
- IC50 (Beta-TC6 [2]): 39.8 µM
- IC50 (Beta-TC3 [3]): 25 µM

Compound: COc1cc(N/C(=N/C2CCCC2)NC#N)cc(C(F)(F)F)c1
- IC50 (Beta-TC6 [5]): Not Active
- IC50 (Rattus norvegicus [4]): 75 µM
- IC50 (Beta-TC3 [6]): Not Active

Compound: CC(C)/N=C(\NC#N)Nc1cc(Cl)cc(Cl)c1
- IC50 (Beta-TC6 [5]): Not Active
- IC50 (Rattus norvegicus [4]): 52 µM
- IC50 (Beta-TC3 [6]): Not Active

Compound: N#CN/C(=N\C1CCCC1)Nc1cc(C(F)(F)F)cc(C(F)(F)F)c1
- EC50 (A10 [7]): 1 µM
- Efficacy (Beta-TC6 [1]): 65%
- IC50 (Beta-TC6 [2]): 5.45 µM
- IC50 (Beta-TC3 [3]): 4.7 µM
- EC50 (HepG2 [8]): 10.4 µM
- Emax (HepG2 [9]): 95%
- IC50 (Rattus norvegicus [4]): > 300 µM
- IC50 (Rattus norvegicus [10]): 1.24 µM
- Efficacy (Rattus norvegicus [11]): 65%
- EC50 (Beta-TC3 [12]): > 30 µM

Compound: CCC(C)(C)/N=C(\NC#N)Nc1cc(C(F)(F)F)cc(C(F)(F)F)c1
- IC50 (Beta-TC6 [5]): Not Active
- IC50 (Beta-TC3 [6]): Not Active

Compound: N#C/N=C(\Nc1cccnc1)NC1(c2cccc(Cl)c2)CCC1
- EC50 (Rattus norvegicus [13]): 113 µM

Compound: CCC(C)(C)/N=C(\NC#N)Nc1cc(Cl)cc(Cl)c1
- Efficacy (Beta-TC6 [1]): 32%
- IC50 (Beta-TC6 [2]): 48.5 µM
- IC50 (Beta-TC3 [3]): 24 µM

Compound: CCC/N=C(\NC#N)Nc1cc(C(F)(F)F)cc(C(F)(F)F)c1
- Efficacy (Beta-TC6 [1]): 53%
- IC50 (Beta-TC3 [3]): 19 µM

Compound: N#CN/C(=N\C1CCCC1)Nc1cc(Cl)cc(Cl)c1
- Efficacy (Beta-TC6 [1]): 18%
- IC50 (Beta-TC6 [2]): 28.7 µM
- IC50 (Beta-TC3 [3]): 12 µM
- IC50 (Rattus norvegicus [4]): 75 µM

Compound: CC(C)C(C)/N=C(\NC#N)Nc1cc(C(F)(F)F)cc(C(F)(F)F)c1 (stereo unspecified)
- Efficacy (Beta-TC6 [1]): 69%
- IC50 (Beta-TC6 [2]): 5.2 µM
- IC50 (Beta-TC3 [3]): 5.5 µM
- IC50 (Rattus norvegicus [4]): 17.6 µM

Compound: N#CN/C(=N\C1(c2cccc(Cl)c2)CCC1)Nc1cc(C(F)(F)F)cc(C(F)(F)F)c1
- Efficacy (Beta-TC6 [1]): 66%
- IC50 (Beta-TC6 [2]): 2.8 µM
- IC50 (Beta-TC3 [3]): 20 µM

Compound: CC(C)CC/N=C(\NC#N)Nc1cc(C(F)(F)F)cc(C(F)(F)F)c1
- Efficacy (Beta-TC6 [1]): 77%
- IC50 (Beta-TC3 [3]): 4.7 µM

Compound: CC(C)CC/N=C(\NC#N)Nc1cc(Cl)cc(Cl)c1
- EC50 (A10 [14]): 2 µM
- Efficacy (Beta-TC6 [1]): 60%
- IC50 (Beta-TC6 [2]): 4.2 µM
- EC50 (Beta-TC3 [15]): > 30 µM
- IC50 (Beta-TC3 [3]): 0.8 µM
- Emax (HepG2 [16]): 98%
- IC50 (Rattus norvegicus [17]): 3.8 µM
- Efficacy (Rattus norvegicus [18]): 72%
- EC50 (HepG2 [19]): 22 µM

Compound: CC(C)CC/N=C(\NC#N)Nc1cccnc1
- Efficacy (Beta-TC6 [1]): 23%
- IC50 (Beta-TC6 [2]): 1.2 µM
- IC50 (Beta-TC3 [6]): Not Active

Compound: CC1=Nc2ccc(Cl)cc2S(=O)(=O)N1 [DIAZOXIDE]
- Efficacy (Beta-TC6 [1]): 23%
- IC50 (Beta-TC3 [3]): 13.7 µM
- IC50 (Rattus norvegicus [4]): 12.8 µM

Compound: CC(N/C(=N\C#N)Nc1ccncc1)C(C)(C)C (stereo unspecified) [PINACIDIL ANHYDROUS]
- IC50 (Beta-TC6 [2]): > 100 µM
- IC50 (Rattus norvegicus [4]): 0.8 µM
- IC50 (Beta-TC3 [6]): Not Active
